Screens: PubChem, several laboratories
NPY-Y1 antag – NPY-Y1 (human) receptor antagonism. P25929. HEK293-CNG Y1 cells, membrane potential fluorescence; NPY at EC95, then isoproterenol. inhibition, % at 3.6 µM. hit rate 1% among 200,000. AID 1040;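 active = inhibition above the campaign mean inhibition of all tested compounds plus 3 SD, cut at about 20% in these data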;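 note: 0% = DMSO wells given NPY plus isoproterenol and 100% = isoproterenol alone without NPY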
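material = HEK293 cells with Y1 receptor plus CNG channel | also added = NPY 25 nM then isoproterenol 1 µM plus Ro 20-1724 25 µM | schedule = dye 3 h, compound 60 min room temperature, stimulation 45 min | measured by = membrane potential fluorescence | benchmarks = high control isoproterenol alone, low control NPY with isoproterenol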
EP2 modulator – modulates human prostaglandin E2 receptor EP2 signaling. P43116. EP2-expressing cells, cAMP HTRF FRET, PGE2 co-stimulation. induction, % at 25 µM. hit rate 0.83% among 260,000. AID 940;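 active = compounds whose cAMP rise, as percent of the full-agonist control response, exceeds 60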;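 note: rat C6 glioma line stably carrying human EP2 under a CMV promoter; the protocol text gives 20 µM as final concentration; 100% = response of wells given 1 µM PGE2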
PGE2 EP2 inh – blocks the human prostaglandin E2 receptor EP2; C6 glioma cells expressing human EP2, cAMP TR-FRET; cells stimulated with saturating PGE2; inhibition, % at 25 µM; P43116; hit rate 0.52% among 260,000;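 active = percent inhibition above 40 after rounding to a whole number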;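 note: rat C6 glioma host cells with rolipram phosphodiesterase inhibitor present; the protocol text gives 20 µM as final concentration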
NPY Y2 blocker – NPY-Y2 (human) receptor antagonism. P49146. NPY-Y2 expressing cells, antagonist mode. inhibition, % at 2.7 µM. hit rate 0.99% among 140,000. AID 793; in the data active = inhibition above about 17%;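 note: 0% = vehicle with agonist challenge and 100% = reference antagonist with challenge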
Target sequence (P49146 whole entry, looked up): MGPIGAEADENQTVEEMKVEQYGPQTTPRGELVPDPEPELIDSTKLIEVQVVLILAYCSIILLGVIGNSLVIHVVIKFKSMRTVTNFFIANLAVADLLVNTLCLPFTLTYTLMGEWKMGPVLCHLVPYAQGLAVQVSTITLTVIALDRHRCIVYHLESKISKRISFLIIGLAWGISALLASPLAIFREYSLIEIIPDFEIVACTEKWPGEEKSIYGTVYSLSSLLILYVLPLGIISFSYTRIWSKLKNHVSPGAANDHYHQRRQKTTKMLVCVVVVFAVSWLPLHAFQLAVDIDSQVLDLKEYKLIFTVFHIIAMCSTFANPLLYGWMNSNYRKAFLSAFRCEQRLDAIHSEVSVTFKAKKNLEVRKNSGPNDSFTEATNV
NPY-Y2 PAM-ag – potentiates or activates human NPY-Y2 receptor; P49146; cells expressing NPY-Y2, potentiator/agonist read-out; activation, % at 3.6 µM; hit rate 0.45% among 220,000; in the data active = activation above about 27%;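 note: cells stimulated with NPY near EC25 plus isoproterenol at EC100; 0% = vehicle plus submaximal agonist and 100% = vehicle plus saturating agonist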
NPY1 pot ag – human NPY-Y1 potentiation or agonism, primary screen. P25929. NPY-Y1 expressing cells, potentiator/agonist activation. activation, % at 3.6 µM. hit rate 0.37% among 220,000; in the data active = activation above about 33%, passing the limit was not always enough;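 note: cells stimulated with NPY at EC10 then isoproterenol at EC100; 0% = low agonist plus stimulus and 100% = saturating agonist plus stimulus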
NPY-Y1 antag ct – counter-screen for NPY-Y2 antagonists: human NPY-Y1 antagonism; shares compounds with NPY Y2 blocker; cell-based NPY-Y1 antagonism counterscreen; inhibition, % at 3.6 µM; hit rate 19% among 710; in the data active = inhibition above about 20%;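 note: cells challenged with NPY then isoproterenol with cAMP sensed through a CNG channel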
NPY2 antag conf – confirmation of human neuropeptide Y receptor Y2 antagonists; shares compounds with NPY Y2 blocker; HEK293 NPY-Y2 CNG channel, membrane potential fluorescence; inhibition, % at 2.8 µM; hit rate 32% among 710; AID 1257;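 active = mean inhibition of triplicate wells above the hit cutoff set in the primary screen, cut at about 17% in these data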;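 note: 0% = DMSO with NPY challenge and 100% = BIIE0246 high control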
Numbers without * were called inactive; . = no result given. This is a sample that favours compounds with a hit; in the whole collection about 2.8% have one here.

SMILES	NPY-Y1 antag	EP2 modulator	PGE2 EP2 inh	NPY Y2 blocker	NPY-Y2 PAM-ag	NPY1 pot ag	NPY-Y1 antag ct	NPY2 antag conf
CN(C)S(=O)(=O)c1ccc(N2CCC(CNC(=O)c3ccccc3F)CC2)cc1	.	-65	5	.	.	.	.	.
CCCC[C@@H]1C[C@H]1[C@@H](NC(=O)c1cccs1)c1ccc(Cl)cc1	2	-30	9	18*	1	-46	13	17
CC(C)N(C(=O)CSc1nnc(CNc2nc(-c3ccccc3)cs2)n1C)C(C)C	.	35	7	.	.	.	.	.
Cc1ccc(-n2nc(C(=O)c3ccccc3)n3c(=O)c(Cc4ccccc4)nnc23)cc1	17	32	0	18*	-21	-41	73*	99*
Cc1ccccc1Cn1cnc2c(NS(C)(=O)=O)c(C)c(C)cc21	3	-17	12	4	-9	9	.	.
O=C(CSc1ncnc2sc3c(c12)CCCC3)Nc1ccccc1N1CCOCC1	.	33	15	.	.	.	.	.
O=C(Nc1ccc2c(c1)OCO2)c1nn(-c2ccccc2)c(=O)c2ccccc12	-2	12	2	17*	-19	-35	11	9
FC(F)(F)c1nc(-c2cccs2)ncc1-c1nnnn1-c1ccc(Cl)cc1	14	-28	9	25*	6	-32	26*	17
CCOc1ccc(C(=O)NC(=S)Nc2ccc(N3CCCCC3)cc2)cc1[N+](=O)[O-]	-1	32	8	29*	-7	-12	78*	91*
COc1ccc(N(C)S(=O)(=O)c2cccc(C(=O)Nc3cc(OC)ccc3OC)c2)cc1	6	-49	6	.	-1	-12	.	.
Cc1cc(C(=O)Cn2nnc(-c3ccc(Cl)cc3)n2)c(C)n1CC1CCCO1 (centres undefined)	14	-4	5	20*	-3	-32	17	7
CCOC(=O)c1[nH]c2ccc(C)cc2c1NC(=O)CN1CCCCC1	-4	-41	11	5	-11	-8	.	.
C/C(=C\C(=O)c1ccc(Br)cc1)NCc1ccc(C)cc1	11	-17	15	21*	-4	3	8	10
Cc1nn(Cc2ccccc2Cl)c(C)c1C(=O)NC1=NCCS1	6	10	14	0	-5	-3	.	.
Brc1ccc(CSc2nnc(-c3ccccn3)n2Cc2ccco2)cc1	19	34	11	24*	-6	-23	20	26*
CN1CCC(=C2c3ccccc3C(O)c3ccccc32)CC1 (centres undefined)	.	7	4	.	-15	16	.	.
CC1=NN(c2nc(-c3ccc(C)cc3)cs2)C(=O)C1N=Nc1ccc2ccccc2c1 (centres undefined)	-1	7	11	2	9	2	.	.
CC1CCCC(C)N1C(=O)CSc1ncccc1-c1nc2ccccc2[nH]1 (centres undefined)	.	18	5	.	.	.	.	.
CCCn1c(=O)c2ccccc2n2c(SCCOc3ccc(C)cc3)nnc12	8	15	21	20*	-13	-20	15	11
CCC(Oc1ccc2c(=O)c(-c3ccccc3OC)coc2c1)C(=O)OCc1ccccc1 (centres undefined)	2	25	1	37*	-18	-17	6	66*
CCOc1c(Cl)cc(C2C3=C(CCCC3=O)NC3=C2C(=O)CCC3)cc1OC	.	15	9	.	.	.	.	.
Cc1ccc(CN(CCCN2CCOCC2)Cc2c(C)nc3sccn23)o1	.	14	6	.	.	.	.	.
Cc1c(C(=O)NCc2ccc3c(c2)OCO3)oc2ccc(Br)cc12	9	-42	7	22*	-24	-30	14	12
CCc1nc2ccccc2c(C(=O)OCc2nnc(-c3ccccc3)o2)c1C	13	36	.	18*	-20	-57	26*	25*
Nc1nc(CN2CCC(Cc3ccccc3)CC2)nc(Nc2ccccc2)n1	13	-14	7	19*	-7	-46	16	15
SMILES	NPY-Y1 antag	EP2 modulator	PGE2 EP2 inh	NPY Y2 blocker	NPY-Y2 PAM-ag	NPY1 pot ag	NPY-Y1 antag ct	NPY2 antag conf
CCCCOc1ccc(C(=O)O)cc1	6	22	9	5	-8	-14	.	.
O=C(Cc1ccc(Br)cc1)OCC(=O)N1CCc2ccccc2C1	8	9	7	18*	-11	-16	7	8
C1=C(CN2CC(CN3CCOCC3)c3ccccc32)COCC1 (centres undefined)	.	-6	8	.	.	.	.	.
CCn1cc(S(=O)(=O)N(C)Cc2ccc3ncccc3c2)c(C)n1	.	-75	4	.	.	.	.	.
Clc1ccccc1CSc1nnc(/C=C/c2ccccc2)o1	11	23	.	20*	-10	-19	20	21*
Cc1ccc(C(=O)/C=C\C(=O)c2ccc(C)cc2)cc1	12	13	7	20*	-2	-27	45*	111*
CSc1[s+]sc2c1-c1cc(C)ccc1NC2(C)C	.	35	10	.	.	.	.	.
O=C(C1CC1)N1N=C(c2ccccc2)CC1(O)C(F)(F)F (centres undefined)	.	-16	9	.	.	.	.	.
CCOC(=O)c1c(NC(=O)CSC2=NN3CCCC(=O)N=C3S2)sc2c1CCCCC2	3	23	6	19*	7	0	25*	43*
CC(=O)N(Cc1ccco1)C1(C(=O)NC2CCCCC2)CCCCC1	10	3	9	5	-3	19	.	.
CCOc1ccc(Cn2c(=O)oc3ccc(C)cc32)cc1	.	-8	3	.	.	.	.	.
OC(CN1CCC(O)(c2ccc(F)cc2)CC1)c1ccc2c(c1)CCC2 (centres undefined)	.	-54	11	.	.	.	.	.
O=C(CSc1nnc(-c2cccnc2)o1)c1ccc(Cl)cc1	.	7	11	.	.	.	.	.
Cc1cccc(NC(=O)CN(c2ccc3c(c2)OCO3)S(C)(=O)=O)c1C	.	-6	8	.	.	.	.	.
Cc1nc2ccccc2nc1N1CCC(C)CC1	3	30	12	2	2	0	.	.
Cc1cccc(OCc2nc(C#N)c(NCc3ccc4c(c3)OCO4)o2)c1	12	-66	16	27*	-23	-32	15	13
CCn1cc(CN(C)S(=O)(=O)c2ccc3ccccc3c2)c(C)n1	-1	-14	3	25*	14	1	12	1
COCCN(C(=O)Cn1nnc2ccccc21)C(C(=O)NC1CCCCC1)c1ccc(OC)cc1OC (centres undefined)	20	38	9	19*	-53	-95	18	17
COc1ccc(C)cc1N(C(=O)c1ccccc1)c1nc2ccccc2s1	7	34	3	7	-7	-24	.	.
